Consider one molecule from ChEMBL document CHEMBL4354812, “N-Benzyl/Aryl Substituted Tryptanthrin as Dual Inhibitors of Indoleamine 2,3-Dioxygenase and Tryptophan 2,3-Dioxygenase” (J Med Chem, 2019).

For one test, the species on record is Homo sapiens. In words: Inhibition of IDO1/TDO in IFNgamma-treated human HeLa cells assessed as T cell proliferation at 40 nM measured after 2 days in presence of IL-2, anti-CD3 and IFN-gamma by CFSE dye based flow cytometry analysis (reference value: 11.7 %). Also noted: scale not given: the % may be the effect or the level left. Put shortly:
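CFSE-labelled human PBMC lymphocytes (1 × 10⁶/well) were cocultured with HeLa cells (2 × 10⁵/well), a 5:1 ratio, in 150 U/mL IL-2, 100 ng/mL anti-CD3 and 60 ng/mL IFN-γ. Compound was tested at 40 nM, 200 nM, 500 nM or 1 μM. Proliferation was read by flow cytometry after 2 days, three independent experiments.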
A general note: A flow cytometer gives signals particle by particle.

The subject of test [1] is Mus musculus. In words: In vivo blockade of kynurenine pathway in Kunming mouse implanted with mouse H22 cells assessed as increase in tryptophan level in serum at 45 mg/kg, po qd for 2 weeks by HPLC analysis. Type of test: functional, organism-based. Put shortly: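 H22 tumor-bearing Kunming mice received oral dosing once daily in 0.5% CMC-Na for 2 weeks. Serum Trp and Kyn were measured by HPLC on a C18 column with 15 mM sodium acetate (pH 3.6) containing 4% acetonitrile, UV detection at 280 and 360 nm. Kyn/Trp ratio calculated. n = 9–10/group.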

Test [2] has as its target T1, Indoleamine 2,3-dioxygenase 2 (Homo sapiens) (UniProt Q6ZQW0).
T1 sequence (whole entry): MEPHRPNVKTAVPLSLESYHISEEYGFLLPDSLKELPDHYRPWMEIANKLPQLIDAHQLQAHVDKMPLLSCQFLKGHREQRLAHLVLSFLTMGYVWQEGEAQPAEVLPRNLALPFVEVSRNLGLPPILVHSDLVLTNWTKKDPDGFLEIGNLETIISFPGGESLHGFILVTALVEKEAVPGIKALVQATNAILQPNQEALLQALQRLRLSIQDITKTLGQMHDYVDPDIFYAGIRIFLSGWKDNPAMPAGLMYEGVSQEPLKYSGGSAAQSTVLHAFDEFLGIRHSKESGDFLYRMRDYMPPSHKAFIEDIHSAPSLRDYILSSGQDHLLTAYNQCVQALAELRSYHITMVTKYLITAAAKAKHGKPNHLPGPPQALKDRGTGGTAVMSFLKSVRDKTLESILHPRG
In words: Binding affinity to human IDO2 at 200 uM by STD NMR spectrometry analysis.

Test [3] concerns Mus musculus. The test can be described thus: In vivo blockade of kynurenine pathway in C57BL/6 mouse implanted with mouse LLC cells assessed as decrease in kynurenine/tryptophan ratio in tumor at 45 mg/kg, po qd for 2 weeks by LC-MS analysis. The test is classed as functional, organism-based. Summed up: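 LLC tumor-bearing C57BL/6 mice received oral dosing once daily in 0.5% CMC-Na for 2 weeks. Tumors were dissected and Trp and Kyn measured by LC–MS on a C18 column with acetonitrile/0.1% formic acid gradient (5–80%), positive ion mode, m/z 205 (Trp) and 209 (Kyn), metronidazole internal standard. Kyn/Trp ratio calculated. n = 4–6/group.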

In test [4] the test system is Lewis lung carcinoma cell line. The test can be described thus: Antitumor activity against mouse LLC cells implanted in C57BL/6 mouse assessed as reduction in tumor weight at 45 mg/kg, po qd administered for 2 weeks and measured post-treatment. The test is classed as functional, organism-based. Summed up:
(§1)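 Tumor cells (LLC, or H22 ascites cells after two intraperitoneal passages in Kunming mice) injected sc into the right forelimb at 2 × 10⁶ per mouse, in female 6–8-week C57BL/6 or Kunming mice. Oral dosing once daily began at 5 mm tumor diameter and continued 2 weeks. Vehicle was 0.5% CMC-Na. Volume was read by caliper every 2 days as long × short²/2. Tumors were weighed at sacrifice. n = 9–10/group.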

For test [5], the target named is Tryptophan 2,3-dioxygenase (Homo sapiens, UniProt P48775). In words: Binding affinity to human TDO assessed as change in spectral signal at 200 uM by CPMG NMR spectrometry analysis.
Chain of Tryptophan 2,3-dioxygenase (P48775 whole entry, looked up): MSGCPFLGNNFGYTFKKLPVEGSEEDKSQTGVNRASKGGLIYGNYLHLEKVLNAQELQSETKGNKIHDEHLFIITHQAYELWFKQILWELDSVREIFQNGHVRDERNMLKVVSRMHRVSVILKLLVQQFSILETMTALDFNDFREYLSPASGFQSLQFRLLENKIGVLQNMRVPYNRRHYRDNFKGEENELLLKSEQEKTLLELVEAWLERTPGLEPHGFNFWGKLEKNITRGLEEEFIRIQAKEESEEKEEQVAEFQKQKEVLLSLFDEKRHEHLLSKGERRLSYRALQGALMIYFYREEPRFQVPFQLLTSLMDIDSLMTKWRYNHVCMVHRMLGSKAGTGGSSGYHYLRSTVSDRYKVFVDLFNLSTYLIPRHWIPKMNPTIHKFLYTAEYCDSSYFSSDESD
In another test the test system is Rattus norvegicus. In words: In vivo inhibition of IDO1/2/TDO in Sprague-Dawley rat assessed as decrease in kynurenine/tryptophan ratio in lung at 30 mg/kg, ig administered as single dose by LC-MS analysis. Type of test: functional, organism-based. Put shortly: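 Naive SD rats received a single ig dose of 30 mg/kg in 0.5% CMC-Na, with vehicle as control. Lungs were dissected and Trp and Kyn quantified by LC–MS, with the Kyn/Trp ratio calculated. n = 3–4 rats/group.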

For test [6], the system named is Mus musculus. The test can be described thus: In vivo inhibition of IDO1/2/TDO in C57BL/6 mouse assessed as decrease in LPS-stimulated kynurenine pathway by measuring effect on kynurenine level at 60 mg/kg, ig pretreated for 24 hrs with Escherichia coli LPS followed by compound treatment measured at 1 to 30 hrs post-treatment by HPLC analysis. Type of test: functional, organism-based. Summed up: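 C57BL/6 mice were given ip saline or E. coli LPS 5 mg/kg. 24 h later they received ig 60 mg/kg compound or 0.5% CMC-Na. Blood was taken at 1, 6, 12, 24 and 30 h after dosing. Serum Trp and Kyn were measured by HPLC and the Kyn/Trp ratio calculated. n = 3–5 mice/group.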

For test [7], the target named is T1, Indoleamine 2,3-dioxygenase 2 (Homo sapiens). In words: Binding affinity to human IDO2 assessed as change in spectral signal at 200 uM by CPMG NMR spectrometry analysis.
Test [8] deals with Lewis lung carcinoma cell line. The test can be described thus: Antitumor activity against mouse LLC cells implanted in C57BL/6 mouse assessed as reduction in tumor volume at 45 mg/kg, po qd administered for 2 weeks and measured at 2 days interval during compound dosing relative to control. The test is classed as functional. Also noted: scale not given: the % may be the effect or the level left. Summed up: as §1

The source made the active and inactive calls. The calls are words filed in the database; no cut-off is given here.

For `CN1CCN(Cc2ccc3nc4n(c(=O)c3c2)-c2ccc(F)cc2C4=O)CC1`, the Activity in the test filed under Homo sapiens is 37.2%; in test [8], 56.2%. The outcome (in the test on Mus musculus [1]; in [2]; with Mus musculus [3]; in test [4]; in test [5]; in [7]) was Active. Besides, the inhibition result in the test on Rattus norvegicus is “Active”. Further, in the test with Mus musculus [6], the inhibition entry is “inactive”.
